From PubChem
UPR XBP1 act: adaptive UPR (XBP1) activation. CHO-XBP1 luciferase reporter, IRE1-XBP1 UPR activation, luminescence; percent of tunicamycin response, DMSO as zero. activation, % at 20 µM. 0.33% of 330,000 active. AID 463104;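 active means versus positive control, 20 µM dose yields 30% or more activation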;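 further: 100% = tunicamycin at 10 µg/mL and 0% = DMSO only wells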
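assay system = CHO-XBP1 luciferase reporter cells | amount = 1000 cells/well | buffer or medium = F12 plus 10% FBS | compound dosing = single point, 20 µM final compound, 1% DMSO | incubation = 16-18 h cell attachment at 37 °C, then 6 h compound exposure | detection = Steady-Glo luminescence read | controls = tunicamycin 10 µg/mL and vehicle-only wells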
TbMetRS inhib: Trypanosoma brucei MetRS inhibition; purified T. brucei MetRS, ATP depletion, Kinase-Glo luminescence; inhibition, % at 11.9 µM; 0.4% of 360,000 active;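 active means inhibition above a per-plate cutoff of the control wells' mean inhibition plus 3 SD, cut at about 5.5% in these data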;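 further: 0% = DMSO wells median and 100% = median of wells with control inhibitor compound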
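Test system: purified T. brucei MetRS enzyme. Also added: ATP, methionine and E. coli bulk tRNA substrates. Compound: 11.9 µM single point. Schedule: 15 min enzyme-compound preincubation, 2 h reaction, 10 min detection, 25 °C. Signal: luciferase luminescence of residual ATP, Kinase-Glo. Evaluation: percent inhibition versus plate control medians. Controls: DMSO wells, low control.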
V-ATPase pHluor: alters yeast V-ATPase proton transport | S. cerevisiae, pHLuorin cytosolic pH fluorescence | response, % at 10 µM | 0.37% of 350,000 active; in the data active means response mostly above about 7.3%, no sharp cut-off; inactive means mostly below about 5.4%; further: actives read high
UPR CHOP act: activators of apoptotic arm of unfolded protein response (CHOP). CHO-CHOP luciferase reporter, UPR activation, luminescence; percent of tunicamycin response over DMSO baseline. activation, % at 10 µM. 0.34% of 330,000 active;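 active means at 10 µM dose, activation of 40% or more, normalized to positive control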;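 further: 100% = tunicamycin at 10 µg/mL and 0% = DMSO alone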
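System: CHO-CHOP luciferase reporter cell line | Buffer or medium: F12 medium containing 10% fetal bovine serum | Doses: One dose, 10 µM in 0.5% DMSO | Times: 6 h compound exposure at 37 °C after overnight seeding | Signal: Luciferase luminescence | Read-out: % activation vs tunicamycin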
CHOP inhibitor: inhibitors of CHOP induction in ER stress response. inhibition, % at 10 µM. 3.8% of 220,000 active. AID 2732. CHO-K1 CHOP-promoter luciferase, tunicamycin-induced, 15-18 h;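 active means compounds that reduced the stress-induced luciferase reporter signal by more than about 70% of percent inhibition, limit read from the data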;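 further: 0% = tunicamycin plus vehicle and 100% = wells without tunicamycin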
Active calls of the source: *; · = not tested or not shown. The entries come from a sample that favours hits as a whole.

SMILES	UPR XBP1 act	TbMetRS inhib	V-ATPase pHluor	UPR CHOP act	CHOP inhibitor
COC1(OC)N=C(N)C2(C#N)C(c3ccc(F)cc3)C12C#N (stereo not drawn)	-5	0	1	0	-8
COc1ccc(C(=O)/C=C/c2ccc(O)cc2)c(O)c1CC=C(C)C	-3	1	-4	1	79*
O=C1/C(=N\S(=O)(=O)c2cccs2)C([n+]2cccc(Cc3ccccc3)c2)=C([O-])c2ccccc21	-5	-1	6	19	65
CCOC(=O)C1=C(COC(=O)c2ccc(Br)c(S(=O)(=O)N3CCOCC3)c2)NC(=O)NC1C (stereo not drawn)	·	0	7	·	·
O=C1SC(SCc2ccccc2Cl)=N/C1=C\c1ccc(C(=O)O)cc1	9	-1	-1	1	82*
CC(C)C[C@H](NC(=O)c1nc[nH]c1C(=O)NCC(=O)OC(C)(C)C)C(=O)OC(C)(C)C	1	0	-2	-2	84*
COc1cc(CNCCc2c[nH]c3ccccc23)ccc1OCc1ccc(F)cc1	3	-1	4	1	88*
Cc1cccc(NC(=O)Nc2ccc(C)cc2Br)c1	5	1	0	4	90*
Cc1ccc(C)c(Cn2c(C(=O)OC(C)C)cc3c2ccn3C)c1	1	0	2	1	73*
COc1ccccc1Cc1c(C2CCCCC2)nc2cc(C)c(Br)c(C)n12	·	-1	·	·	·
Cc1ccccc1Nc1c(-c2ccccn2)nc2ccccn12	12	1	-2	2	69
CCOc1ccc(CCN2C(=O)C(=O)N([C@@H](Cc3ccccc3)CN3CCC[C@H]3CN3C(=O)C(=O)NC[C@@H]3Cc3ccccc3)C[C@@H]2Cc2ccccc2)cc1	·	-1	·	·	·
COc1ccc(N2CCN(C(=O)C(=O)c3cn(CC(=O)N4CCCC4)c4ccccc34)CC2)cc1	·	0	-4	·	·
CCCC(=O)N(c1ccc(OCC)cc1)S(=O)(=O)c1ccc2c3c(cccc13)C(=O)N2C	-6	-1	-4	-1	·
C=CCn1c(SCC(=O)Nc2ccc3c(c2)OCO3)nc2ccccc2c1=O	3	0	1	3	-23
O=C(Nc1ccc(N2CCOCC2)cc1)c1cnccn1	-12	0	2	-8	·
CC(C)CC(C(=O)NC1CCCC1)N(Cc1ccc2c(c1)OCO2)C(=O)c1snc(C(N)=O)c1N (stereo not drawn)	-2	0	-2	0	81*
CCc1nnc(NC(=O)CSc2nc(-c3ccccc3)cc(-c3ccc(F)cc3)c2C#N)s1	1	-1	1	-1	84*
Cc1ccc(C)c(C(O)c2ncc(-c3ccc(Cl)cc3)[nH]2)c1 (stereo not drawn)	·	1	·	·	·
CCCCN1C(=O)C(CC(=O)NC2CCCCC2)CC(C(=O)N(C)C)=C1C (stereo not drawn)	·	0	-3	·	·
Cc1c(Cl)cccc1N=Cc1ccc([N+](=O)[O-])s1	3	-1	20*	-1	61
CCN(CC)c1ccc(Nc2nc(N3CCOCC3)c3ccccc3n2)cc1	2	0	0	6	74*
CCc1nnc(SCC(=O)NC2CCCC2)nc1CC	0	-2	-4	-2	74*
O=C(N1CCOCC1)N1CCN(C(c2ccccc2)c2ccccc2)CC1	0	0	4	2	-13
CCC(C)(C)NC(=O)C(c1cccn1C)N(C(=O)Cn1nnc2ccccc21)c1ccc(NC(C)=O)cc1 (stereo not drawn)	-5	0	-1	1	8
SMILES	UPR XBP1 act	TbMetRS inhib	V-ATPase pHluor	UPR CHOP act	CHOP inhibitor
CCCOc1ccc(/C=N/Nc2cccc([N+](=O)[O-])c2)c(O)c1	4	0	2	5	74*
COCCn1c(SCc2nc3ccccc3c(=O)[nH]2)nc2ccccc2c1=O	-2	-1	1	-1	27
Cc1ccc(NC(=O)Cc2nnc(SCC(=O)c3ccc(Br)cc3)n2C)cc1	-2	0	2	0	88*
CCc1cc2ccc(OC)cc2nc1SCC(=O)Nc1cc(C)on1	11	-1	2	1	82*
COc1ccc(/C=C2\CCc3ccccc3C2=O)cc1Cn1nc(C)cc1C	1	-1	0	2	70*
O=C1N=C(N2CCCC2)CN1c1ccccc1	-1	1	-2	0	-27
CCOC(=O)C1=C(c2ccccc2)NC(SCC(=O)Nc2ccc(C)cc2)=C(C#N)C1c1ccco1 (stereo not drawn)	0	0	0	4	94*
O=C(NCC(=O)N(c1cccnc1)C(C(=O)NC1CCCC1)c1ccc(F)cc1)c1ccco1 (stereo not drawn)	-2	·	·	6	-20
